Measured values: ChEMBL document CHEMBL3856284, “Discovery, design and synthesis of 6H-anthra[1,9-cd]isoxazol-6-one scaffold as G9a inhibitor through a combination of shape-based virtual screening and structure-based molecular modification” (Bioorg Med Chem, 2016)
The source made the active and inactive calls. The rule behind the calls is not given here.

Experiments:
[1] = molecular target: T1, Histone-lysine N-methyltransferase EHMT2 (Homo sapiens, UniProt Q96KQ7); assay: Inhibition of G9a (unknown origin) using biotinylated-histone H3 (1 to 21 residues)/S-adenosyl-methionine as substrate/methyl donor after 3 hrs by AlphaScreen assay
T1 sequence (Q96KQ7 whole entry): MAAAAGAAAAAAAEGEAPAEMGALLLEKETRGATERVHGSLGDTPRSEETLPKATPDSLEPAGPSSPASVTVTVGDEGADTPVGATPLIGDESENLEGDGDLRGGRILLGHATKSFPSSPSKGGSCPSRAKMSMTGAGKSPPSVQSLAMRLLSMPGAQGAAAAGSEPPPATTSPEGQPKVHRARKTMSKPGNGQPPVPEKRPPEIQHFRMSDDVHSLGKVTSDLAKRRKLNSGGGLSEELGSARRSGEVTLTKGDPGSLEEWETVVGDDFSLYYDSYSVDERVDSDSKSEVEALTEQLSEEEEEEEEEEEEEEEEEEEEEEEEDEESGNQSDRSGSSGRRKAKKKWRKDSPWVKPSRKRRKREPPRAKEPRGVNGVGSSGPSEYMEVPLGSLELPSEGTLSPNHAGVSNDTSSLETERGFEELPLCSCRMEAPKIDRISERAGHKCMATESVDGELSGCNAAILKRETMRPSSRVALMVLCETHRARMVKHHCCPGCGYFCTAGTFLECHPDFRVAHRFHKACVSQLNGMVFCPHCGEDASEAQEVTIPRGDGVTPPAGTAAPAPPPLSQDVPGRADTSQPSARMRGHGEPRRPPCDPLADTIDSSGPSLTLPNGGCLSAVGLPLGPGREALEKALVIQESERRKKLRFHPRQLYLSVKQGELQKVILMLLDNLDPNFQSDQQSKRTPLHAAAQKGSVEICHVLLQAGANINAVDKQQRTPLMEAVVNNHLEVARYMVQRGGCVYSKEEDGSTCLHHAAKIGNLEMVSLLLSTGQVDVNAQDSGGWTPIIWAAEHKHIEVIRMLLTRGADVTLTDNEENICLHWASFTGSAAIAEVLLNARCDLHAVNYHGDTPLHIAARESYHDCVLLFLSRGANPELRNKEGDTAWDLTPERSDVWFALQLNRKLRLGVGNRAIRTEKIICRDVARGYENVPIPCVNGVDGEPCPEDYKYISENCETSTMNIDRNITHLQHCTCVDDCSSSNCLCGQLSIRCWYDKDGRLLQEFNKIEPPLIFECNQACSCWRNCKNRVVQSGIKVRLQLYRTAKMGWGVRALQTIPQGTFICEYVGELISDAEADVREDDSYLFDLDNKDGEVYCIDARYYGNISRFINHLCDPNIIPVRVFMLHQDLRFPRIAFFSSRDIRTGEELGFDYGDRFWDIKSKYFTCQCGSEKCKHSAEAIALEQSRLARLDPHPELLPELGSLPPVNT
Procedure, shortened: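 AlphaScreen G9a assay. Compounds were first screened at 10 µM. IC50 came from concentration-response curves of ten escalating concentrations (0.1 nM–10 µM), using two independent experiments, reported as mean ± SD.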

[2] = Antiproliferative activity against human HepG2 cells assessed as inhibition of cell viability after 72 hrs by MTT assay; format: functional, cell-based; conditions: HepG2, 72 h
[3] = test system: MCF7; assay: Induction of phenotypic changes in human MCF7 cells assessed as shrinkage at 4 uM after 24 hrs by inverted light microscopic method; format: functional, cell-based
Procedure, shortened: (§1)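 MCF-7 cells were incubated 24 h with 2, 4 or 8 µM compound, with an untreated group as control. Cell morphology (distortion, blebbing, shrinkage, rounding, necrosis) was examined under an inverted light microscope at ×200.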

[4] = test system: MCF7; assay: Induction of phenotypic changes in human MCF7 cells assessed as round in shape at 8 uM after 24 hrs by inverted light microscopic method; format: functional, cell-based; procedure, shortened: as §1
[5] = test system: MCF7; assay: Induction of phenotypic changes in human MCF7 cells at 2 uM after 24 hrs by inverted light microscopic method; format: functional, cell-based; procedure, shortened: as §1
[6] = test system: MCF7; assay: Induction of apoptosis in human MCF7 cells assessed as appearance of apoptotic bodies after 24 hrs by Hoechst 33258 staining-based fluorescence microscopy; format: functional, cell-based
[7] = test system: MCF7; assay: Induction of apoptosis in human MCF7 cells assessed as viable cells at 2 uM after 48 hrs by annexin V staining-based flow cytometric analysis (reference value: 82.85%); format: functional; conditions: MCF7, 48 h, read-out: Activity
[8] = test system: MCF7; assay: Induction of apoptosis in human MCF7 cells assessed as late apoptotic cells at 8 uM after 48 hrs by annexin V staining-based flow cytometric analysis (reference value: 11%); format: functional
[9] = molecular target: T2, Histone-lysine N-methyltransferase EHMT2 (Homo sapiens) (UniProt Q96KQ7); assay: Inhibition of G9a in human MCF7 cells assessed as decrease in dimethylation level of H3K9 at […] after 48 hrs by Western blot method; format: cell-based
T2 sequence (whole entry): T1 sequence (Q96KQ7 whole entry)

[10] = test system: Mus musculus; assay: AUC in mouse at 10 mg/kg, po after 5 mins to 24 hrs by LC-MS/MS analysis; conditions: in vivo
[11] = test system: Mus musculus; assay: AUC in mouse at 10 mg/kg, iv after 2 mins to 24 hrs by LC-MS/MS analysis; conditions: in vivo
[12] = test system: Mus musculus; assay: Tmax in mouse at 10 mg/kg, iv after 2 mins to 24 hrs by LC-MS/MS analysis; conditions: in vivo
[13] = test system: Mus musculus; assay: Cmax in mouse at 10 mg/kg, iv after 2 mins to 24 hrs by LC-MS/MS analysis; conditions: in vivo
[14] = test system: Mus musculus; assay: Half life in mouse at 10 mg/kg, po after 5 mins to 24 hrs by LC-MS/MS analysis; conditions: in vivo
[15] = test system: Mus musculus; assay: Oral bioavailability in mouse at 10 mg/kg after 5 mins to 24 hrs by LC-MS/MS analysis; conditions: in vivo

- IC50 [1]: 2.18 µM
- inhibition [9]: Active
- AUC [10]: 724 ng·h/mL
- AUC [11]: 1300 ng·h/mL
- Tmax [12]: 7.2 min
- Cmax [13]: 188 ng/mL
- half-life [14]: 4 h
- bioavailability [15]: 55.5%
Compound: O=C1c2ccccc2-c2onc3c(N4CCCCC4)cc(NCCN4CCCC4)c1c23
- IC50 [2]: 7.93 µM
- Activity [3]: Active
- Activity [4]: Active
- Activity [5]: Active
- Activity [6]: Dose-dependent effect
- viability at 2 µM [7]: 78.2%
- Activity [8]: 30.05%
